# Laboratory results reported in ChEMBL document CHEMBL1154972, “Novel pyrazolo-tetrahydropyridines as potent orexin receptor antagonists” (Bioorg Med Chem Lett, 2010).
# Active and inactive are the calls of the source. The calls are words filed in the database; no cut-off is given here.
# Tests used:
# [1] = target: T1, Orexin/Hypocretin receptor type 1 (Homo sapiens, UniProt O43613); assay: Antagonist activity at human OX1 receptor expressed in CHO cells assessed as inhibition of calcium mobilization by FLIPR assay; assay type: functional, cell-based
# T1 sequence (O43613 whole entry): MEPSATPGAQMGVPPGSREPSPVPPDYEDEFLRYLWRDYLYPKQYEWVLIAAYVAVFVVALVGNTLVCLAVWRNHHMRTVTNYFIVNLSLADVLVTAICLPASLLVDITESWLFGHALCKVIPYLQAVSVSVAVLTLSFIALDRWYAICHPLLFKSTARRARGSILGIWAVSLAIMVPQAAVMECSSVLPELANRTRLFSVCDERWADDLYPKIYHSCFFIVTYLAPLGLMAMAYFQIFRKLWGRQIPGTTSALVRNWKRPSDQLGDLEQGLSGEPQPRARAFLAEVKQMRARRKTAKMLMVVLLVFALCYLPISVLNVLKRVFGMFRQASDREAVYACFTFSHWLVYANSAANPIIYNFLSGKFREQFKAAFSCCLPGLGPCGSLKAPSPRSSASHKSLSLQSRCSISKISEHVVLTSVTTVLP
# How it was run: (§1)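 CHO cells stably bearing human OX1 or OX2 receptor, plated and loaded at 37 °C, 5% CO2 with fluo-3 AM calcium dye, then washed. Test antagonists added at varying concentrations before orexin A challenge; intracellular Ca2+ rise followed as fluorescence change on FLIPR. IC50 taken as concentration giving 50% inhibition of agonist response.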
# Orexin receptor type 2 = target: T2, Orexin receptor type 2 (Homo sapiens, UniProt O43614); assay: Antagonist activity at human OX2 receptor expressed in CHO cells assessed as inhibition of calcium mobilization by FLIPR assay; assay type: functional, cell-based; how it was run: as §1
# T2 sequence (O43614 whole entry): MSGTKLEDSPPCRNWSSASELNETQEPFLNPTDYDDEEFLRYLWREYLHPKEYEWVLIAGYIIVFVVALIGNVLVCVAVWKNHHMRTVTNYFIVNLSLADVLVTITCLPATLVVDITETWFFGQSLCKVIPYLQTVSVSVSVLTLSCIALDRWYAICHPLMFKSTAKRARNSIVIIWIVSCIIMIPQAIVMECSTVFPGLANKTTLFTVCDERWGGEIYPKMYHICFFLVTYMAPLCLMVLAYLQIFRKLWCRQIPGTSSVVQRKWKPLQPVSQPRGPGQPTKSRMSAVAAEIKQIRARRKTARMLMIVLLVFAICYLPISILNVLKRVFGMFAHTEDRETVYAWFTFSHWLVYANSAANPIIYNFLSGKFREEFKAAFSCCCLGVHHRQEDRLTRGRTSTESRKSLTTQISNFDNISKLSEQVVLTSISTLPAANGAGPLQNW
# Rattus norvegicus [2] = assay: Somnolence activity in Wistar rat assessed as home cage activity in dark at 100 mg/kg, po over 12 hrs night period by radiotelemetric assay; assay type: functional, organism-based; parameters: dose 100 mg/kg
# How it was run: (§2)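 Adult male Wistar rats carrying radiotelemetric implants; single oral dose 100 mg/kg in 100% PEG-400 given at dark (active) phase onset. EEG, EMG, home cage activity and body temperature recorded, effects integrated over following 12-h night. Crossover design, groups of 7 or 8, washout of at least 4 days; paired t-test; means ± SEM.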
# Rattus norvegicus [3] = assay: Somnolence activity in Wistar rat assessed as time spent in non-rapid eye movement sleep at 100 mg/kg, po over 12 hrs night period by radiotelemetric assay; assay type: functional, organism-based; parameters: dose 100 mg/kg; how it was run: as §2
# Rattus norvegicus [4] = assay: Somnolence activity in Wistar rat assessed as time spent in rapid eye movement sleep at 100 mg/kg, po over 12 hrs night period by radiotelemetric assay; assay type: functional; how it was run: as §2
# Rattus norvegicus [5] = assay: Somnolence activity in Wistar rat assessed as time spent in active wake at 100 mg/kg, po over 12 hrs night period by radiotelemetric assay; assay type: functional, organism-based; parameters: dose 100 mg/kg; how it was run: as §2
SMILES,IC50 [1] [nM],IC50 (Orexin receptor type 2) [nM],Activity (Rattus norvegicus [2]),Activity (Rattus norvegicus [3]),Activity (Rattus norvegicus [4]) [%],Activity (Rattus norvegicus [5])
CCn1nc(C)c2c1CCN([C@@H](C(=O)NC)c1ccccc1)[C@@H]2CCc1ccc(C(C)C)cc1,1920,179,–,–,–,–
CCn1nc(C)c2c1CCN(C(C(=O)NC)c1ccccc1)C2CCc1cccc(F)c1 (mixture of isomers),402,10,–,–,–,–
CCn1nc(C)c2c1CCN(C(C(=O)NC)c1ccccc1)C2CCc1cccc(C(F)(F)F)c1 (mixture of isomers),358,7,–,–,–,–
CCn1nc(C)c2c1CCN(C(C(=O)NC)c1ccccc1)C2CCc1ccc(C)cc1 (mixture of isomers),108,6,–,–,–,–
CCn1nc(C)c2c1CCN([C@@H](C(=O)NC)c1ccccc1)[C@H]2CCc1cc(F)c(C(F)(F)F)c(F)c1,–,–,Active,Active,8,–
CCn1nc(C)c2c1CCN([C@@H](C(=O)NC)c1ccccc1)[C@H]2CCc1ccc(C)c(C)c1,–,–,Active,Active,15,Active
CCn1nc(C)c2c1CCN([C@@H](C(=O)NC)c1ccccc1)[C@H]2CCc1ccc(C(F)(F)F)cc1,128,3,–,–,–,–
CCn1nc(C)c2c1CCN(C(C(=O)NC)c1ccccc1)C2CCc1ccc(Cl)cc1 (mixture of isomers),993,12,–,–,–,–

# Further lines, with some results ahead:
IC50 [1] [nM],IC50 (Orexin receptor type 2) [nM],SMILES,Activity (Rattus norvegicus [2]),Activity (Rattus norvegicus [3]),Activity (Rattus norvegicus [4]) [%],Activity (Rattus norvegicus [5])
769,25,CCn1nc(C)c2c1CCN(C(C(=O)NC)c1ccccc1)C2Cc1ccc(C(F)(F)F)cc1 (mixture of isomers),–,–,–,–
10000,219,CCn1nc(C)c2c1CCN(C(C(=O)NC)c1ccccc1)C2CCc1ccc(OC)cc1 (mixture of isomers),–,–,–,–
669,22,CCn1nc(C)c2c1CCN(C(C(=O)NC)c1ccccc1)C2CCc1ccccc1F (mixture of isomers),–,–,–,–
63,3,CCc1ccc(CC[C@H]2c3c(C)nn(CC)c3CCN2[C@@H](C(=O)NC)c2ccccc2)cc1,–,–,–,–
1030,21,CCn1nc(C)c2c1CCN(C(C(=O)NC)c1ccccc1)C2CCc1ccccc1C (mixture of isomers),–,–,–,–
10000,19,CCn1nc(C)c2c1CCN([C@@H](C(=O)NC)c1ccccc1)[C@H]2COc1ccc(C)cc1,–,–,–,–
161,9,CCn1nc(C)c2c1CCN([C@@H](C(=O)NC)c1ccccc1)[C@H]2CCc1ccc(C(C)C)cc1,–,–,–,–
180,19,CCn1nc(C)c2c1CCN(C(C(=O)NC)c1ccccc1)C2CCc1cccc(C)c1 (mixture of isomers),–,–,–,–
1420,174,CCc1ccc(CC[C@@H]2c3c(C)nn(CC)c3CCN2[C@@H](C(=O)NC)c2ccccc2)cc1,–,–,–,–
